Screening results (PubChem BioAssay)
This is a sample that favours compounds with a hit; in the whole collection about 2.4% have one here.
Dynein transport: dynein cargo transport inhibition | 3617.4 mouse cells, GR-EGFP nuclear translocation imaging; test concentration mostly 20 µM; stimulated with dexamethasone, 1 µM; active compounds read low | z-score, hits read low | hit rate 0.47% among 220,000;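 active means plate z-score of nuclear minus cytoplasmic receptor signal below a set negative limit, without overly bright fluorescence or cell loss, cut at about -3.5 in these data, passing the limit was not always enough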;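 further: z-score of nuclear minus cytoplasmic ring GR-EGFP intensity difference per well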
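Also added – dexamethasone, 1.0 µM final · Buffer or medium – tet-free, stripped-serum medium · Schedule – induction 48 h, compound 1 h, agonist 30 min · Detection – formaldehyde fixation, Hoechst nuclear stain, 10x automated fluorescence imaging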
TNF death inh: inhibitors of TNF-alpha induced necroptosis in Jurkat FADD-/- cells; Jurkat FADD-/- TNF necroptosis rescue, ATP luminescence, 24 h; 0 = TNF only, 100 = no-TNF cells; activation (protection from cell death), % at 10 µM; hit rate 0.068% among 220,000;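 active means activation, meaning protection from cell death, of at least 50% relative to plate controls; inactive means activation below 50%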;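 further: necroptosis triggered by 40 ng/mL TNF-alpha added together with compound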
Hck-Nef inh: human Hck-Nef kinase inhibition. P08631. Recombinant Hck-YEEI plus Nef, Z-Lyte FRET kinase assay. inhibition, % at 20 µM. hit rate 0.68% among 220,000. AID 463187;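 active means Hck-Nef kinase inhibition above about 50%, limit read from the data; inactive means inhibition below that limit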;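 further: 0% = DMSO with Hck plus Nef and 100% = Hck alone without Nef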
zVAD death inh: blocks zVAD induced death of L929 cells; L929 zVAD necroptosis rescue, ATP luminescence, 24 h; with zVAD 60 µM; viability rescue, % at 10 µM; hit rate 0.38% among 220,000; AID 1377;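 active means activation, scaled between plate controls, above about 75%, limit read from the data; inactive means activation under that limit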;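 further: 0% = zVAD with DMSO and 100% = DMSO alone without zVAD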
MDM2 E3 inh: blocks human Mdm2 ubiquitin ligase activity; cell-based MDM2 ubiquitination luciferase reporter, 2 h; 0 = plate control, 100 = twice control, blank-subtracted; signal enhancement, % at 5 µM; hit rate 0.11% among 210,000; AID 1230;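 active means signal enhancement of 30% or more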;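 further: luminescence tracks abundance of the self-degrading MDM2-luciferase fusion protein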
Target sequence (Q00987 whole entry, looked up, the tested form may be a part): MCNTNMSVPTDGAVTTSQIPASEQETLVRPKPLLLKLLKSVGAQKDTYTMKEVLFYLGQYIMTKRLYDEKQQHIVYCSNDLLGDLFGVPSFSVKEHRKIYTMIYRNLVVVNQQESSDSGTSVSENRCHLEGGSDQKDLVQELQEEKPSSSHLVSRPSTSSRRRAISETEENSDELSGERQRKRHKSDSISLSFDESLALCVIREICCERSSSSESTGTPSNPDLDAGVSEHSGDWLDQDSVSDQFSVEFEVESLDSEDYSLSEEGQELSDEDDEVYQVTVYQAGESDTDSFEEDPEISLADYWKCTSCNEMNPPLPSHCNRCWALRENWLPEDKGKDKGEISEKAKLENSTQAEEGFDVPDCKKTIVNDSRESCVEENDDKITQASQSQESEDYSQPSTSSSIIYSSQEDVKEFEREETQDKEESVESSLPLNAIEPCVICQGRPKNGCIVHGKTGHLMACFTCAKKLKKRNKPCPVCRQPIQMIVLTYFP
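Assay system: mammalian cells stably expressing self-ubiquitinating, self-degrading MDM2 E3–luciferase fusion. Quantity: 2000 cells in each well. Medium: DMEM culture medium. Compound dosing: single-point 5 µM. Timing: cell settling 4 h, compound treatment 2 h, both 37 °C. Technique: luciferase luminescence. Read-out basis: percent signal gain over controls, blank-subtracted. Benchmarks: plate controls and plate blanks.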
Autophagy mod: alters autophagy in cells; MEF GFP-LC3 puncta imaging; test concentration mostly 10 µM; calls only at 10 µM (by protocol); hit rate 0.98% among 190,000; AID 463193;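 active means percentage of spot-positive cells more than 3 SD above its plate mean, without a fluorescence outlier flag or 80% toxicity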;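 further: spot-positive cell cutoff set from DMSO-treated cells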
Hck-Nef confirm: Hck-Nef kinase inhibition, confirmation; shares compounds with Hck-Nef inh; Recombinant Hck-YEEI:Nef, Z-Lyte FRET kinase assay; calls only at 10 µM; hit rate 28% among 1,300;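 active means average inhibition of at least 50%, with Z-scores no higher than 3 in both the phospho-tyrosine peptide and fluorescence counterscreens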
Active calls of the source: *; i = inactive; / = no result given; + = active, no number.

SMILES	Dynein transport	TNF death inh	Hck-Nef inh	zVAD death inh	MDM2 E3 inh	Autophagy mod	Hck-Nef confirm
Cn1nccc1C(=O)Nc1sc2c(c1C(N)=O)CCCC2	0.44	-3	68*	75	-8	i	i
COc1ccc(NC(=O)c2sc3nc(-c4cccnc4)ccc3c2N)cc1	0.15	-1	-10	1	-2	/	/
O=C(O)c1cccc(N2C(=O)/C(=C/c3ccc(SCc4ccc(Cl)cc4)o3)SC2=S)c1	-0.1	-11	82*	0	-21	i	+
Cc1cc(SCC(=O)OCC(=O)c2c(N)n(C)c(=O)n(C)c2=O)c(C)cc1Br	0.12	0	55*	0	-8	i	i
CCCCN(C)CCNC(=O)c1nn(-c2ccc(OC)cc2)c(=O)c2c1c1ccccc1n2C	-0.11	3	1	1	-18	+	/
CCOC(=O)c1cc2c(=O)n3ccccc3nc2n(CC(C)C)c1=NC(=O)c1ccco1	-0.68	-6	105*	0	2	i	i
CC(C)c1ccc(-c2nc(N3CCCC3)nc3n[nH]c(N)c23)cc1	-0.35	1	1	40	-10	i	/
C=CCNC(=O)c1c(N)n(-c2cccc(S(N)(=O)=O)c2)c2nc3ccccc3nc12	-0.13	-12	58*	0	-6	i	i
Cc1cc(C)c(NC(=O)COc2ccccc2C(=O)Nc2ccc3c(c2)oc2ccccc23)c(C)c1	-0.48	3	-3	1	-16	+	/
CCC(=O)OC1(C)C(=O)C=C2C=C(c3ccsc3)OC=C2C1=O (configuration not stated)	-0.95	-1	65*	1	-8	/	+
CCOC(=O)c1c(NC(=O)C2CCCO2)sc(C)c1C (configuration not stated)	-0.62	0	4	0	-2	i	/
O=C(Oc1ccc2ccc(=O)oc2c1)C1CCCCC1	-0.35	1	67*	1	4	i	i
Cc1nnc(SCC(=O)NCc2ccccc2Cl)[nH]c1=O	-0.91	1	-5	2	-4	i	/
O=C(CSc1nnc(SCc2ccccc2)s1)N/N=C/c1c[nH]c2ccccc12	0.8	-3	95*	2	-22	i	+
CNC(=S)NCCc1cc2c(OC)ccc(OC)c2[nH]c1=O	-0.86	0	19	0	-8	i	/
CC1(C)CC(NC(=O)C23CCC(C)(C2Br)C3(C)C)CC(C)(C)N1 (configuration not stated)	0.029	4	0	0	-4	/	/
Cc1ccc(N2C(=O)C(F)(F)C2c2ccccc2)cc1 (configuration not stated)	0.67	0	14	0	-9	i	/
O=C1NN(c2cccc(Br)c2)C(=O)/C1=C/c1ccc(-c2cc([N+](=O)[O-])ccc2O)o1	-0.66	-6	98*	-1	/	/	+
O=C(O)COc1ccc(/C=N/NC(=O)c2ccc(-c3csc(Nc4ccc(Cl)cc4)n3)cc2)cc1	-0.93	2	75*	0	/	/	+
Cc1sc(-n2c(C)cc(/C=C3\SC(=S)NC3=O)c2C)c(C#N)c1C	-0.94	-6	71*	0	-21	i	i
CCCCCCc1cc2cc(C(=O)Nc3ccccc3)c(=O)oc2cc1O	0.63	-8	72*	1	-20	i	i
COc1ccc(-n2cccc2/C=C2\C(=N)N3N=C(c4ccco4)SC3=NC2=O)cc1	1.3	-1	93*	0	-2	i	+
Cc1ccc(SCCCCN2C(=O)NC(C)(C)C2=O)cc1	0.71	0	6	0	6	i	/
COc1cccc(-c2ccc3c(N)c(C(=O)NC4CC4)sc3n2)c1	-0.52	-1	-20	2	-8	/	/
O=C(Nc1cccc(Cl)c1)N1CCN2C(=O)c3ccccc3C12c1ccccc1 (configuration not stated)	-0.41	0	1	0	-1	i	/
CCOC(=O)c1nc(Nc2cc(C)cc(C)c2)c2ccccc2n1	2.3	1	-17	1	-9	i	/
CCc1nc2ccccc2c(C(=O)OCC(=O)Nc2cccc(S(=O)(=O)N3CCOCC3)c2)c1C	-0.89	-2	0	0	0	i	/
